Here are results for ten compounds from ChEMBL document CHEMBL4680175, “Sulfonamide-based ring-fused analogues for CAN508 as novel carbonic anhydrase inhibitors endowed with antitumor activity: Design, synthesis, and in vitro biological evaluation” (Eur J Med Chem, 2020).

Test [1] has as its target Cyclin-dependent kinase 2/cyclin E1 (Homo sapiens, UniProt P24941). Put plainly: Inhibition of CDK2/cyclin E (unknown origin) expressed in baculovirus infected Sf21 insect cells using histone H1 as substrate in presence of [gamma33P]ATP.
The next test concerns the target Carbonic anhydrase 2 (Homo sapiens, UniProt P00918). In words: Inhibition of recombinant human carbonic anhydrase 2 preincubated with enzyme for 15 mins by phenol red dye based stopped flow CO2 hydrase assay.
The target of a further test is Carbonic anhydrase 1 (Homo sapiens, UniProt P00915). In words: Inhibition of recombinant human carbonic anhydrase 1 preincubated with enzyme for 15 mins by phenol red dye based stopped flow CO2 hydrase assay.
A further test deals with Carbonic anhydrase 12 (Homo sapiens, UniProt O43570). Put plainly: Inhibition of recombinant human carbonic anhydrase 12 preincubated with enzyme for 15 mins by phenol red dye based stopped flow CO2 hydrase assay.
The next test deals with CDK9/cyclin T1 (Homo sapiens, UniProt P50750). In words: Inhibition of human full-length N-terminal GST/His6-tagged CDK9 (1 to 372 residues)/His6-tagged Cyclin-T1 (1 to 726 residues) expressed in sf9 cells using (YSPTSPS)2KK peptide as substrate in presence of [gamma33P]ATP.
A further test concerns the target Carbonic anhydrase 9 (Homo sapiens, UniProt Q16790). In words: Inhibition of recombinant human carbonic anhydrase 9 preincubated with enzyme for 15 mins by phenol red dye based stopped flow CO2 hydrase assay.
Another test has as its system BT-549. Put plainly: Antitumor activity against human BT-549 cells assessed as cell growth inhibition at 10 uM incubated for 48 hrs by sulforhodamine B assay. In kind it is functional. Conditions: read-out: GI. In outline:
(§1)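 NCI Drug Evaluation Branch protocol: primary single-dose screen at 10 μM across a 57-line human cancer panel. Drug exposure is 48 h. Cell growth and viability are read by sulforhodamine B assay. Data are given as a mean graph of percent growth of treated cells and reported as percentage growth inhibition (GI%).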

The next test deals with 786-0. Put plainly: Antitumor activity against human 786-0 cells assessed as cell growth inhibition at 10 uM incubated for 48 hrs by sulforhodamine B assay. The conditions noted are these: read-out: GI. It is filed as functional. A digest of the protocol:
as §1

In a further test the test system is SNB-75. In words: Antitumor activity against human SNB-75 cells assessed as cell growth inhibition at 10 uM incubated for 48 hrs by sulforhodamine B assay. Conditions: read-out: GI. In kind it is functional. In outline: (§2)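 NCI one-dose screen: 57-cell-line panel exposed at 10 μM for 48 h, Drug Evaluation Branch protocol. Growth and viability read by sulforhodamine B; data given as percent growth inhibition from the mean-graph of percent growth of treated cells.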

A further test deals with LOX IMVI. Put plainly: Antitumor activity against human LOX IMVI cells assessed as cell growth inhibition at 10 uM incubated for 48 hrs by sulforhodamine B assay. It is filed as functional. The conditions noted are these: read-out: GI. A digest of the protocol: as §1
In another test the test system is SR. In words: Antitumor activity against human SR cells assessed as cell growth inhibition at 10 uM incubated for 48 hrs by sulforhodamine B assay. In kind it is functional. The conditions noted are these: read-out: GI. A digest of the protocol: as §2
A further test has as its system NCI-H522. In words: Antitumor activity against human NCI-H522 cells assessed as cell growth inhibition at 10 uM incubated for 48 hrs by sulforhodamine B assay. It is filed as functional. The conditions noted are these: read-out: GI. In outline:
as §1

Another test deals with A498. Put plainly: Antitumor activity against human A498 cells assessed as cell growth inhibition at 10 uM incubated for 48 hrs by sulforhodamine B assay. In kind it is functional. Conditions: read-out: GI. In outline: as §1
The test system of the next test is M14. In words: Antitumor activity against human M14 cells assessed as cell growth inhibition at 10 uM incubated for 48 hrs by sulforhodamine B assay. In kind it is functional. Conditions: read-out: GI. A digest of the protocol:
as §1

Another test concerns NCI-H460. Put plainly: Antitumor activity against human NCI-H460 cells assessed as cell growth inhibition at 10 uM incubated for 48 hrs by sulforhodamine B assay. Conditions: read-out: GI. It is filed as functional. In outline:
as §1

Another test deals with Hs-578T. In words: Antitumor activity against human HS 578T cells assessed as cell growth inhibition at 10 uM incubated for 48 hrs by sulforhodamine B assay. It is filed as functional. The conditions noted are these: read-out: GI. In outline: as §1
In a further test the test system is SK-OV-3. Put plainly: Antitumor activity against human SK-OV-3 cells assessed as cell growth inhibition at 10 uM incubated for 48 hrs by sulforhodamine B assay. It is filed as functional. The conditions noted are these: read-out: GI. In outline:
as §1

The subject of another test is IGROV-1. In words: Antitumor activity against human IGROV1 cells assessed as cell growth inhibition at 10 uM incubated for 48 hrs by sulforhodamine B assay. It is filed as functional. The conditions noted are these: read-out: GI. A digest of the protocol: as §1
Another test deals with UO-31. In words: Antitumor activity against human UO-31 cells assessed as cell growth inhibition at 10 uM incubated for 48 hrs by sulforhodamine B assay. In kind it is functional. Conditions: read-out: GI. In outline: as §2
For another test, the system named is NCI-H322M. In words: Antitumor activity against human NCI-H322M cells assessed as cell growth inhibition at 10 uM incubated for 48 hrs by sulforhodamine B assay. In kind it is functional. Conditions: read-out: GI. A digest of the protocol: as §1
A further test has as its system ACHN. Put plainly: Antitumor activity against human ACHN cells assessed as cell growth inhibition at 10 uM incubated for 48 hrs by sulforhodamine B assay. In kind it is functional. The conditions noted are these: read-out: GI. A digest of the protocol: as §1
The subject of a further test is TK-10. Put plainly: Antitumor activity against human TK-10 cells assessed as cell growth inhibition at 10 uM incubated for 48 hrs by sulforhodamine B assay. In kind it is functional. Conditions: read-out: GI. A digest of the protocol: as §2
The subject of the next test is CAKI-1. Put plainly: Antitumor activity against human CAKI-1 cells assessed as cell growth inhibition at 10 uM incubated for 48 hrs by sulforhodamine B assay. Conditions: read-out: GI. In kind it is functional. A digest of the protocol: as §1
For another test, the system named is NCI/ADR-RES. Put plainly: Antitumor activity against human NCI/ADR-RES cells assessed as cell growth inhibition at 10 uM incubated for 48 hrs by sulforhodamine B assay. In kind it is functional, cell-based. In outline:
as §1

The test system of the next test is RXF 393. Put plainly: Antitumor activity against human RXF 393 cells assessed as cell growth inhibition at 10 uM incubated for 48 hrs by sulforhodamine B assay. It is filed as functional. Conditions: read-out: GI. In outline:
as §1

Active and inactive are the calls of the source. No cut-off for these calls is given here.

Sequence of CDK9/cyclin T1 (O60563 whole entry, the tested form may be a part): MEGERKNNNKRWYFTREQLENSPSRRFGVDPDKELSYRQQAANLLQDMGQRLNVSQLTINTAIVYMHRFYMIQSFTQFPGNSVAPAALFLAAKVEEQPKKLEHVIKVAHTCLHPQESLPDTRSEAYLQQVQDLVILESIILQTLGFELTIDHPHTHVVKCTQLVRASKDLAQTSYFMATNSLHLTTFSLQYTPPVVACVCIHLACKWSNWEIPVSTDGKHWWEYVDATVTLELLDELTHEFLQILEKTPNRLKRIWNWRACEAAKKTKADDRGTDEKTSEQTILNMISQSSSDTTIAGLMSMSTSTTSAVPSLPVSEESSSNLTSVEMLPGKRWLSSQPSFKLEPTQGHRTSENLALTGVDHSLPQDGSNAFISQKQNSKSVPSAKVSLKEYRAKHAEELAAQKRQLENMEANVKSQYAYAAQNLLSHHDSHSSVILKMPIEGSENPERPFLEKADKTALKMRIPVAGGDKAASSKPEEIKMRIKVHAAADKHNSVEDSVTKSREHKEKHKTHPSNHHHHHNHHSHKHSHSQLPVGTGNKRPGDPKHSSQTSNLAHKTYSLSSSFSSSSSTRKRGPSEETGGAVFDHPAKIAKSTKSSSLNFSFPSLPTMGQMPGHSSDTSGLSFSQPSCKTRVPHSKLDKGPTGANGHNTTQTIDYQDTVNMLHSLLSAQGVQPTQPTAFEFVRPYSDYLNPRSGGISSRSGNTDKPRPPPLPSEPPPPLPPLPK
Sequence of CDK9/cyclin T1 (P50750 whole entry, the tested form may be a part): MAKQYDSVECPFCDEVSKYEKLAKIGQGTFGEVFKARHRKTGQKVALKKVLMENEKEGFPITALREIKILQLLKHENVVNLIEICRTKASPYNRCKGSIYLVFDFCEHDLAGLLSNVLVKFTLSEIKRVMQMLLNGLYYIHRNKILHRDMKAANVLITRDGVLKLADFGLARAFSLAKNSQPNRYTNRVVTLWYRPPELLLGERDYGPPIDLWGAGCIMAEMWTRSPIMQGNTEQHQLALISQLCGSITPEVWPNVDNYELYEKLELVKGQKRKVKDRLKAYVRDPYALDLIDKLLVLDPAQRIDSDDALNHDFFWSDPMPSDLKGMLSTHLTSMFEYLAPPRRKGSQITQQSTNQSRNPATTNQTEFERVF
Sequence of Carbonic anhydrase 12 (O43570 whole entry, the tested form may be a part): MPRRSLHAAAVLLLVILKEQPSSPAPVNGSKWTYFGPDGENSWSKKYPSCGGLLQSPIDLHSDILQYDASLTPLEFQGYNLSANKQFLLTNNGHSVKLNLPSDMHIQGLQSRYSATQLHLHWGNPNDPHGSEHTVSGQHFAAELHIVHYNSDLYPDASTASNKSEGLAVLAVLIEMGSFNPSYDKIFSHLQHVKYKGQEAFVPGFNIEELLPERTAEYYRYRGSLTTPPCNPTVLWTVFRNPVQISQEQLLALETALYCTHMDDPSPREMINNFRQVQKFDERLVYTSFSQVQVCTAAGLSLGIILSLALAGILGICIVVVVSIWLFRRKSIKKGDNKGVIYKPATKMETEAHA
Sequence of Carbonic anhydrase 1 (P00915 whole entry): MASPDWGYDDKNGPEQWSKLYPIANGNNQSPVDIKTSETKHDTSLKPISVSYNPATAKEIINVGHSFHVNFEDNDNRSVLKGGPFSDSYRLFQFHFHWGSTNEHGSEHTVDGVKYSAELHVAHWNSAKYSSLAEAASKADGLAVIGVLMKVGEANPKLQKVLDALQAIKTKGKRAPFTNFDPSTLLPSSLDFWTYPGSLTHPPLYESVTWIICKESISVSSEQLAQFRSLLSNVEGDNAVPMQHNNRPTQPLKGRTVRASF

Regarding `Nc1nn2c(-c3ccccc3)ccnc2c1/N=N/c1ccc(S(N)(=O)=O)cc1`, the IC50 (in test [1]; at CDK9/cyclin T1) was more than 12500 nM in each case. The Ki came to 27.6 nM on Carbonic anhydrase 2, 458 nM at Carbonic anhydrase 1, 25.4 nM on Carbonic anhydrase 12 and 31.8 nM at Carbonic anhydrase 9.
For `Cc1ccc(-c2ccnc3c(/N=N/c4ccc(S(N)(=O)=O)cc4)c(N)nn23)cc1`, the IC50 (in [1]; on CDK9/cyclin T1) was more than 12500 nM each time. Besides, the Ki was 6.2 nM at Carbonic anhydrase 2, 1330 nM on Carbonic anhydrase 1, 60.7 nM at Carbonic anhydrase 12 and 45.7 nM on Carbonic anhydrase 9.
With `Nc1n[nH]c(N)c1/N=N/c1ccc(S(N)(=O)=O)cc1`, the results for the IC50 (in [1]; on CDK9/cyclin T1) were 41700 nM and more than 12500 nM, respectively. Besides, the Ki on Carbonic anhydrase 2 was 38.1 nM; at Carbonic anhydrase 1, 271 nM; at Carbonic anhydrase 12 it was 10.1 nM; at Carbonic anhydrase 9 it was 22 nM.
Turning to `Nc1nn2c(-c3cccs3)ccnc2c1/N=N/c1ccc(S(N)(=O)=O)cc1`, the IC50 (in test [1]; at CDK9/cyclin T1) was more than 12500 nM in each case. The Ki on Carbonic anhydrase 2 worked out at 7.1 nM; on Carbonic anhydrase 1, 1150 nM; at Carbonic anhydrase 12, 59 nM; on Carbonic anhydrase 9, 40.1 nM.
Turning to `Nc1nn2c(-c3ccc(Cl)cc3)ccnc2c1/N=N/c1ccc(S(N)(=O)=O)cc1`, the IC50 was 6400 nM in test [1] and more than 12500 nM on CDK9/cyclin T1. Further, the Ki at Carbonic anhydrase 2 is 23.4 nM; at Carbonic anhydrase 1, 544 nM; on Carbonic anhydrase 12, 44.3 nM; at Carbonic anhydrase 9, 56.3 nM.
Turning to `Nc1nn2c(-c3ccc(F)cc3)ccnc2c1/N=N/c1ccc(S(N)(=O)=O)cc1`, the IC50 (in [1]; at CDK9/cyclin T1) was more than 12500 nM throughout. For the same compound, the Ki is 14.5 nM at Carbonic anhydrase 2, 681 nM on Carbonic anhydrase 1, 31.4 nM at Carbonic anhydrase 12 and 6 nM at Carbonic anhydrase 9.
With `COc1ccc(-c2ccnc3c(/N=N/c4ccc(S(N)(=O)=O)cc4)c(N)nn23)cc1`, the IC50 (in test [1]; at CDK9/cyclin T1) was more than 12500 nM in each case. The Ki at Carbonic anhydrase 2 was 5.5 nM; on Carbonic anhydrase 1, 442 nM; on Carbonic anhydrase 12, 88.6 nM; at Carbonic anhydrase 9 it was 29.3 nM.
Take `Nc1nn2cc(-c3ccc(Cl)cc3)[nH]c2c1/N=N/c1ccc(S(N)(=O)=O)cc1`: the IC50 (in test [1]; at CDK9/cyclin T1) was more than 12500 nM in each case. Besides, the inhibition of growth at 10 µM is 34% in the test on BT-549; 28% in the test with 786-0; 23% with SNB-75; 21% in the test with LOX IMVI; 28% in the test on SR; 30% in the test on NCI-H522. In addition, the inhibition of growth at 10 µM with A498 is 65%; in the test on M14, 21%; with NCI-H460 it was 25%; in the test with Hs-578T, 21%; with SK-OV-3, 21%; in the test on IGROV-1 it was 21%. The inhibition of growth at 10 µM in the test on UO-31 is 22%; in the test with NCI-H322M, 25%; in the test with ACHN it was 29%; with TK-10 it was 27%; in the test with CAKI-1, 35%; in the test on RXF 393, 29%. For the same compound, the Ki on Carbonic anhydrase 2 turned out to be 22.1 nM; at Carbonic anhydrase 1, 651 nM; at Carbonic anhydrase 12, 36.5 nM; on Carbonic anhydrase 9 it was 16.6 nM. In addition, the result with NCI/ADR-RES was inactive.
As to `Nc1nn2c(-c3ccc([N+](=O)[O-])cc3)ccnc2c1/N=N/c1ccc(S(N)(=O)=O)cc1`, the IC50 (in [1]; on CDK9/cyclin T1) was more than 12500 nM each time. For the same compound, the Ki on Carbonic anhydrase 2 amounted to 35.6 nM; at Carbonic anhydrase 1, 2120 nM; at Carbonic anhydrase 12, 14.4 nM; on Carbonic anhydrase 9, 67.6 nM.
Turning to `Nc1nn2c(-c3ccc(Br)cc3)ccnc2c1/N=N/c1ccc(S(N)(=O)=O)cc1`, the IC50 in [1] is 8000 nM; on CDK9/cyclin T1 it was more than 12500 nM. In addition, the Ki amounted to 38.7 nM on Carbonic anhydrase 2, 768 nM at Carbonic anhydrase 1, 54.3 nM on Carbonic anhydrase 12 and 65 nM on Carbonic anhydrase 9.
